Converted amounts (≈) assume the structure as drawn.
Legend:
Format in all cases: functional
Candida albicans [1] = assay: Antifungal activity against Candida albicans cgmcc 2.2086 in presence of 12.5% human heat-inactivated serum by broth dilution method
Candida albicans [2] = assay: Fungicidal activity against Candida albicans 58288 after 96 hrs; settings: Candida albicans, 58288, 96 h; read-out: MFC99.9
Outline: (§1)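 After the 48 h, 28 °C broth microdilution in MOPS-buffered RPMI 1640 (inoculum (0.5−1) × 10^3 CFU/mL), 50 μL from each well was plated on YM agar for a further 48 h at 28 °C. MFC is the lowest concentration killing at least 99.9% of cells. Triplicate, three biological replicates.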

Candida albicans [3] = assay: Antifungal activity against Candida albicans SP3903 after 48 hrs by broth microdilution method; settings: SP3903, 48 h
Outline: (§2)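 Modified CLSI M27-A2 broth microdilution. Yeast at (0.5−1) × 10^3 CFU/mL in MOPS-buffered RPMI 1640 was mixed 1:1 with peptide serially diluted in 0.2% BSA and incubated 48 h at 28 °C. Absorbance was read at 492 nm; MIC is the lowest concentration inhibiting 95% of growth. Triplicate, three biological replicates.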

Pichia kudriavzevii [4] = assay: Antifungal activity against Candida krusei cgmcc 2.1857 after 48 hrs by broth microdilution method; settings: cgmcc 2.1857, 48 h
Outline: (§3)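 Modified CLSI M27-A2 broth microdilution. Yeast were suspended in MOPS-buffered RPMI 1640 at a final (0.5−1) × 10^3 CFU/mL and mixed 1:1 with peptide serially diluted in 0.2% BSA. Plates were incubated 48 h at 28 °C and read at A492. MIC is the lowest concentration giving 95% inhibition. Run in triplicate with three biological replicates.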

Candida albicans [5] = assay: Antifungal activity against Candida albicans cgmcc 2.2086 in presence of 25% human heat-inactivated serum by broth dilution method
Candida albicans [6] = assay: Antifungal activity against Candida albicans SP3902 after 48 hrs by broth microdilution method; settings: SP3902, 48 h; outline: as §2
Candida tropicalis [7] = assay: Antifungal activity against Candida tropicalis cgmcc 2.1975 after 48 hrs by broth microdilution method; settings: cgmcc 2.1975, 48 h; outline: as §3
Candida albicans [8] = assay: Antifungal activity against Candida albicans SP3876 after 48 hrs by broth microdilution method; settings: SP3876, 48 h; outline: as §2
Candida albicans [9] = assay: Fungicidal activity against fluconazole-resistant Candida albicans 56214 after 96 hrs; settings: Candida albicans, 56214, 96 h; read-out: MFC99.9; outline: as §1
Candida albicans [10] = assay: Antifungal activity against Candida albicans cgmcc 2.2086 in presence of KCl by broth dilution method
Candida albicans [11] = assay: Antifungal activity against Candida albicans cgmcc 2.2086 after 48 hrs by broth microdilution method; settings: cgmcc 2.2086, 48 h; outline: as §2
Candida albicans [12] = assay: Antifungal activity against Candida albicans isolated from alveolar fluid after 48 hrs by broth microdilution method; outline: as §2
Candida albicans [13] = assay: Fungicidal activity against Candida albicans SP3903 after 96 hrs; settings: SP3903, 96 h, read-out: MFC99.9; outline: as §1
Candida albicans [14] = assay: Antifungal activity against Candida albicans cgmcc 2.2086 in presence of CaCl2 by broth dilution method
Candida albicans [15] = assay: Antifungal activity against Candida albicans cgmcc 2.2086 in presence of FeCl3 by broth dilution method
Candida albicans [16] = assay: Antifungal activity against Candida albicans cgmcc 2.2086 in presence of NaCl by broth dilution method
Candida albicans [17] = assay: Fungicidal activity against Candida albicans SP3876 after 96 hrs; settings: SP3876, 96 h, read-out: MFC99.9; outline: as §1
Candida albicans [18] = assay: Antifungal activity against fluconazole-resistant Candida albicans 17546 after 48 hrs by broth microdilution method; settings: Candida albicans, 17546, 48 h; outline: as §2
Pichia kudriavzevii [19] = assay: Fungicidal activity against Candida krusei cgmcc 2.1857 after 96 hrs; settings: cgmcc 2.1857, 96 h, read-out: MFC99.9
Outline: (§4)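 Wells from the 48 h, 28 °C RPMI 1640/MOPS microdilution plates were plated on YM agar and incubated a further 48 h at 28 °C. MFC is the lowest concentration killing at least 99.9% of cells. Run in triplicate with three biological replicates.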

Candida albicans [20] = assay: Fungicidal activity against Candida albicans SP3931 after 96 hrs; settings: SP3931, 96 h, read-out: MFC99.9; outline: as §1
Candida albicans [21] = assay: Fungicidal activity against Candida albicans 14936 after 96 hrs; settings: Candida albicans, 14936, 96 h; read-out: MFC99.9; outline: as §1
Candida albicans [22] = assay: Antifungal activity against fluconazole-resistant Candida albicans 56214 after 48 hrs by broth microdilution method; settings: Candida albicans, 56214, 48 h; outline: as §2
Candida albicans [23] = assay: Antifungal activity against Candida albicans cgmcc 2.2086 in presence of 50% human heat-inactivated serum by broth dilution method
Candida albicans [24] = assay: Antifungal activity against fluconazole-resistant Candida albicans 56452 after 48 hrs by broth microdilution method; settings: Candida albicans, 56452, 48 h; outline: as §2
Candida albicans [25] = assay: Fungicidal activity against Candida albicans SP3902 after 96 hrs; settings: SP3902, 96 h, read-out: MFC99.9; outline: as §1
Candida tropicalis [26] = assay: Fungicidal activity against Candida tropicalis cgmcc 2.1975 after 96 hrs; settings: cgmcc 2.1975, 96 h, read-out: MFC99.9; outline: as §4
Candida albicans [27] = assay: Fungicidal activity against Candida albicans isolated from alveolar fluid after 96 hrs; settings: read-out: MFC99.9; outline: as §1
Candida albicans [28] = assay: Fungicidal activity against fluconazole-resistant Candida albicans 17546 after 96 hrs; settings: Candida albicans, 17546, 96 h; read-out: MFC99.9; outline: as §1
Candida albicans [29] = assay: Antifungal activity against Candida albicans 58288 after 48 hrs by broth microdilution method; settings: Candida albicans, 58288, 48 h; outline: as §2
Candida parapsilosis [30] = assay: Antifungal activity against Candida parapsilosis cgmcc 2.3989 after 48 hrs by broth microdilution method; settings: Lodderomyces parapsilosis, cgmcc 2.3989, 48 h; outline: as §3
Candida albicans [31] = assay: Fungicidal activity against fluconazole-resistant Candida albicans 56452 after 96 hrs; settings: Candida albicans, 56452, 96 h; read-out: MFC99.9; outline: as §1
Candida parapsilosis [32] = assay: Fungicidal activity against Candida parapsilosis cgmcc 2.3989 after 96 hrs; settings: Lodderomyces parapsilosis, cgmcc 2.3989, 96 h; read-out: MFC99.9; outline: as §4
Candida albicans [33] = assay: Fungicidal activity against Candida albicans cgmcc 2.2086 after 96 hrs; settings: cgmcc 2.2086, 96 h, read-out: MFC99.9; outline: as §1
Candida albicans [34] = assay: Antifungal activity against Candida albicans cgmcc 2.2086 in presence of MgCl2 by broth dilution method
Candida albicans [35] = assay: Antifungal activity against Candida albicans 14936 after 48 hrs by broth microdilution method; settings: Candida albicans, 14936, 48 h; outline: as §2
Candida albicans [36] = assay: Antifungal activity against Candida albicans SP3931 after 48 hrs by broth microdilution method; settings: SP3931, 48 h; outline: as §2
Candida albicans [37] = assay: Antifungal activity against Candida albicans cgmcc 2.2086 in presence of NH4Cl by broth dilution method
Candida albicans [38] = assay: Antifungal activity against Candida albicans cgmcc 2.2086 in presence of ZnCl2 by broth dilution method

CC(=O)N1CCN(c2ccc(OCC3COC(Cn4ccnc4)(c4ccc(Cl)cc4Cl)O3)cc2)CC1 (stereo not drawn) [KETOCONAZOLE]
MIC (Candida albicans [1]): 0.25 µM | MFC (Candida albicans [2]): > 64 µM | MIC95 (Candida albicans [3]): > 64 µM | MIC95 (Pichia kudriavzevii [4]): 1 µM (≈ 0.531 µg/mL) | MIC (Candida albicans [5]): 0.25 µM | MIC95 (Candida albicans [6]): > 64 µM | MIC95 (Candida tropicalis [7]): 0.25 µM (≈ 0.133 µg/mL) | MIC95 (Candida albicans [8]): > 64 µM | MFC (Candida albicans [9]): > 64 µM | MIC (Candida albicans [10]): 0.25 µM | MIC95 (Candida albicans [11]): 0.25 µM (≈ 0.133 µg/mL) | MIC95 (Candida albicans [12]): 0.5 µM (≈ 0.266 µg/mL) | MFC (Candida albicans [13]): > 64 µM | MIC (Candida albicans [14]): 0.5 µM | MIC (Candida albicans [15]): 0.25 µM | MIC (Candida albicans [16]): 0.25 µM | MFC (Candida albicans [17]): > 64 µM | MIC95 (Candida albicans [18]): 32 µM (≈ 17 µg/mL) | MFC (Pichia kudriavzevii [19]): 1 µM (≈ 0.531 µg/mL) | MFC (Candida albicans [20]): > 64 µM | MFC (Candida albicans [21]): > 64 µM | MIC95 (Candida albicans [22]): 64 µM (≈ 34 µg/mL) | MIC (Candida albicans [23]): 0.5 µM | MIC95 (Candida albicans [24]): 64 µM (≈ 34 µg/mL) | MFC (Candida albicans [25]): > 64 µM | MFC (Candida tropicalis [26]): 1 µM (≈ 0.531 µg/mL) | MFC (Candida albicans [27]): 2 µM (≈ 1.06 µg/mL) | MFC (Candida albicans [28]): 64 µM (≈ 34 µg/mL) | MIC95 (Candida albicans [29]): 1 µM (≈ 0.531 µg/mL) | MIC95 (Candida parapsilosis [30]): 0.25 µM (≈ 0.133 µg/mL) | MFC (Candida albicans [31]): > 64 µM | MFC (Candida parapsilosis [32]): 1 µM (≈ 0.531 µg/mL) | MFC (Candida albicans [33]): 1 µM (≈ 0.531 µg/mL) | MIC (Candida albicans [34]): 0.25 µM | MIC95 (Candida albicans [35]): > 64 µM | MIC95 (Candida albicans [36]): > 64 µM | MIC (Candida albicans [37]): 0.25 µM | MIC (Candida albicans [38]): 0.25 µM
